# Source: PubChem
# SENP8 block-1 – blocks the human protease SENP8; purified SENP8, Z-RLRGG-aminoluciferin cleavage, luminescence; inhibition, % at 10 µM; 1.2% of 330,000 active; AID 2540; in the data active means inhibition above about 50%
# SENP1 FRET inh – SENP1 (human) catalytic domain inhibition; AID 624204; 0.21% of 360,000 active; recombinant SENP1 catalytic domain, CyPet-SUMO1-YPet FRET cleavage; inhibition, % at 10 µM;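 active means inhibition at least 30% at 10 µM, raw YFP signal under a set limit, fluorescence ratio 0.5 to 1.5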
# Target sequence (Q9P0U3 419-644 limits assumed): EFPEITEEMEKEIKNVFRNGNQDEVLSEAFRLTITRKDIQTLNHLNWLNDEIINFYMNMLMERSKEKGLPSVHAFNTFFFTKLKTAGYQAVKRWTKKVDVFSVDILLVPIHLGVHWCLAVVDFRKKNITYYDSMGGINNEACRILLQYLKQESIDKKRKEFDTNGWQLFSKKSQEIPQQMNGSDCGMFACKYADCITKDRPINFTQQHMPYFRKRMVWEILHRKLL
#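 Test system: recombinant human SENP1 catalytic domain, His6-tagged / Medium: pH 8 Tris buffer with EDTA, NaCl, BME, BSA, NP40, catalase / Also added: SUMO1 FRET substrate flanked by Cypet and Ypet, 25 nM / Times: 50 min reaction at room temperature / Signal: FRET, CFP and YFP emission / Control set: no-enzyme low control and enzyme-plus-DMSO high control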
# SENP7 block – blocks the human protease SENP7 | Q9BQF6 | 1.5% of 330,000 active | recombinant SENP7, Z-RLRGG-aminoluciferin luminescence, 40 min | inhibition, % at 5 µM;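 active means inhibition above about 50% at the single test dose, limit read from the data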
# Target sequence (Q9BQF6 706-1050 limits assumed): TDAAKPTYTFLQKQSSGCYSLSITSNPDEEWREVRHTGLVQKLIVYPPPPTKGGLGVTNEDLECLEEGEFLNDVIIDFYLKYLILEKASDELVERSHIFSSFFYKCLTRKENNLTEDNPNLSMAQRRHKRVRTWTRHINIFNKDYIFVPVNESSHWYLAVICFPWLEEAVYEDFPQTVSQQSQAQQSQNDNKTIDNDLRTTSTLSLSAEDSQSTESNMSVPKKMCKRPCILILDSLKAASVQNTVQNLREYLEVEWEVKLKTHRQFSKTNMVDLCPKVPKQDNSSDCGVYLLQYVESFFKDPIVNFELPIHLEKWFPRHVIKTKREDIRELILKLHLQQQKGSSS
# SENP8 block-2 – inhibitors of human SENP8 protease | Q96LD8 | recombinant SENP8, Nedd8 substrate fluorescence | inhibition, % at 20 µM | 0.64% of 360,000 active | AID 602440; in the data active means inhibition mostly above about 40%, no sharp cut-off; inactive means mostly below about 27%
# SENP6 inh – inhibitors of human SENP6 protease | AID 2599 | inhibition, % at 10 µM | 1.8% of 330,000 active | Recombinant SENP6 catalytic domain, aminoluciferin luminescence;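 active means inhibition above about 50% at the single tested dose, limit read from the data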
# SENP8 confirm – human SENP8 inhibition, confirmed; inhibition, % at 12.5 µM; Recombinant SENP8, Z-RLRGG-aminoluciferin luminescence, 60 min; shares compounds with SENP7 block; AID 488912; 40% of 6,200 active;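 active means mean inhibition across replicates above about 50%, limit read from the data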
# SENP6 confirm – confirmation of human SENP6 protease inhibitors | shares compounds with SENP7 block | 58% of 6,200 active | recombinant SENP6, Z-RLRGG-aminoluciferin luminescence | inhibition, % at 12.5 µM | AID 488915
# SENP7 conf – confirmation of human SENP7 protease inhibitors. shares compounds with SENP7 block. recombinant SENP7, Z-RLRGG-aminoluciferin luminescence, 40 min. inhibition, % at 12.5 µM. 69% of 6,200 active
# Casp3 select – caspase-3 inhibition (SENP selectivity assay) | shares compounds with SENP7 block | purified caspase-3, Z-DEVD-aminoluciferin luminescence, 60 min | inhibition, % at 12.5 µM | 60% of 6,200 active;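 active means mean inhibition above about 50%, limit read from the data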
# Luc interf – luminescence interference (SENP counter-screen); Pre-incubated SENP8/Z-RLRGG-aminoluciferin, luciferase luminescence interference; shares compounds with SENP7 block; inhibition, % at 12.5 µM; 39% of 6,200 active;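 active means mean inhibition above about 50% when retested at one dose, limit read from the data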
# Hits are given with their value; n = inactive; x = not tested or not shown. The list is not random: actives were taken first. Their share in the collection is about 2.5%.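 How the source made its calls, unless noted: active means mean inhibition above about 50% in the one-dose retest (limit read from the data); inactive means the rest.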
SMILES,SENP8 block-1,SENP1 FRET inh,SENP7 block,SENP8 block-2,SENP6 inh,SENP8 confirm,SENP6 confirm,SENP7 conf,Casp3 select,Luc interf
CC(C)c1csc(CN2CCC(CO)(Cc3cccc(F)c3)CC2)n1,n,n,n,n,n,x,x,x,x,x
O=C(NCC1COc2ccccc2O1)C1C2C=CC3(CN(Cc4ccccc4Cl)C(=O)C13)O2 (stereo not drawn),n,n,n,n,n,x,x,x,x,x
COc1nc(=O)n(C2C=CC(=O)O2)cc1F (stereo not drawn),x,n,x,n,x,x,x,x,x,x
Cc1[nH]n(C(N)=S)c(=O)c1N=Nc1ccc(S(=O)(=O)N2CCCCCC2)cc1,n,n,n,n,73,51,n,n,n,n
COC(=O)C(C(=O)OC)c1ccccc1NC(=O)OCc1ccccc1,x,n,x,n,x,x,x,x,x,x
COCCNC(=O)C1(C)CCCN(Cc2ccc(Oc3ccccc3)cc2)C1 (stereo not drawn),x,n,x,n,x,x,x,x,x,x
COc1ccc(N=Cc2sc(O)c3ccccc23)cc1,79.2,n,69.8,n,61.5,92.9,92.2,99.9,73.2,81.4
Cc1ccc(N=Nc2c(C)[nH]n(C(N)=S)c2=O)cc1C,78,n,78,57,90,61,54,67,73,n
O=C(CSC(=S)N1CCCC1)c1ccccc1,n,n,54.2,n,63.6,52.1,51.7,77.5,69.9,55.5
COc1cccc2cc(-c3ccccc3)oc12,n,n,n,n,n,x,x,x,x,x
COc1cc(/C=N/O)ccc1OCc1ccc(C(=O)O)cc1,96,n,100,n,97,97,100,104,98,99
O=C(O)c1cc(-c2ccc(/C=C3/SC(=S)N(Cc4ccccc4)C3=O)o2)ccc1Cl,x,n,x,n,x,x,x,x,x,x
CC(C)NCC(O)c1ccc(NS(C)(=O)=O)cc1 (stereo not drawn),n,n,n,n,n,x,x,x,x,x
Cc1ccc(/C=N/NC(=O)c2ccoc2C)s1,74,n,85,n,88,n,77,95,93,80
N/C(=N\OC(=O)c1ccccc1Cl)c1ccc(Cl)cc1,69.5,n,83.9,n,85.2,71.3,70.1,93.2,62.3,79.1
COc1cccc(C(=O)COC(=O)c2cccs2)c1,77,n,86,n,84,n,81,97,84,82
Cc1nc(C)c(C(=O)Nc2ncc([N+](=O)[O-])s2)o1,95,n,89,n,98,98,98,102,98,96
O=C(C[n+]1cc(Br)cc(Br)c1)c1ccc(Cl)cc1,n,n,n,n,n,x,x,x,x,x
O=C(COc1ccc(F)c(Cl)c1)Nc1ccc(N2CCOCC2)cc1,n,n,n,n,n,x,x,x,x,x
COc1ccc(C(=O)CC(=O)c2ccccc2O)cc1,n,n,n,n,51,n,n,83,n,54
CN1N=C2c3ccccc3CCC2C1c1ccc(Cl)cc1 (stereo not drawn),59,n,n,n,n,n,n,n,n,n
O=S(=O)(NCC1CCN(Cc2ccccc2)CC1)c1ccccc1C(F)(F)F,n,n,n,n,n,x,x,x,x,x
CN(c1cc(Cl)c2c(c1)OCO2)c1cc2c(c3c1ccn3C)C1CCC2C1 (stereo not drawn),x,n,x,n,x,x,x,x,x,x
Cc1csc(NC(=O)c2cccn2C)n1,76,n,91,n,82,76,75,96,93,84
COc1cccc(-c2cnc3c(c2)C(=O)N([C@H](C)CO)C[C@@H](C)[C@H](CN(C)C(=O)Nc2ccccc2F)O3)c1,x,n,x,n,x,x,x,x,x,x
SMILES,SENP8 block-1,SENP1 FRET inh,SENP7 block,SENP8 block-2,SENP6 inh,SENP8 confirm,SENP6 confirm,SENP7 conf,Casp3 select,Luc interf
O=c1nc2c(-c3cccc(Br)c3)n[nH]n2c2ccccc12,92,n,80,n,88,n,n,n,61,n
CCCOc1ccc(CSc2nc3ccccc3[nH]2)cc1,87.6,n,95.3,n,90.9,92.4,97.4,102.3,87.5,57.6
Cc1nc2cc(OCc3cc(C(=O)NC(C)c4cnn(C)c4)no3)ccc2s1 (stereo not drawn),n,n,n,n,n,x,x,x,x,x
O=c1c2ccccc2c2ccccc2c(=O)n1Nc1ccccc1,x,n,x,n,x,x,x,x,x,x
O=c1c2cc(-c3ccccc3)sc2nc2n1CCC2,69,x,72,x,75,n,69,92,n,n
O=C1CC(c2ccco2)CC(O)=C1C=Nc1cc(Cl)ccc1Cl (stereo not drawn),n,n,n,n,n,x,x,x,x,x
c1ccc2[nH]c(SCc3ccc(-c4nnco4)cc3)nc2c1,n,n,71,n,72,64,61,88,81,75
CN1C(=S)N(c2cccnc2)C(=O)/C1=C\c1ccc(C(C)(C)C)cc1,n,n,n,n,n,x,x,x,x,x
Cc1nnsc1C(=O)N/N=C/c1ccccc1,n,n,n,n,n,x,x,x,x,x
CCC(C)n1c(NC(=O)c2ccccc2)c(C#N)c2nc3ccccc3nc21 (stereo not drawn),66,n,n,n,90,n,69,n,n,n
Cc1c([N+](=O)[O-])c(C(=O)Nc2ccc3c(c2)OCCO3)nn1C,n,n,73,n,75,68,66,87,89,72
CCCC(=O)Nc1ccc(-c2nc3cc(C)ccc3o2)cc1,n,n,71,n,71,n,50,74,n,n
Cc1nc(-c2ccc(NC(=O)c3ccccc3)cc2)cs1,94,n,97,n,97,87,97,101,96,83
O=C(Nc1nnc(-c2ccc(Cl)cc2)o1)C1CCCCC1,n,n,n,n,n,x,x,x,x,x
COc1ccc(S(=O)(=O)N2CCC(C(=O)NC(c3nc4ccccc4[nH]3)C(C)C)CC2)cc1 (stereo not drawn),n,n,n,n,n,x,x,x,x,x
COc1cccc(-c2cc(C(F)(F)F)c(C#N)c(=O)[nH]2)c1,84.6,n,n,n,84.7,n,69.6,84.8,70.3,76.6
COC(=O)Cc1ccc2sc(-c3ccccc3)nc2c1,94,n,100,n,94,96,98,101,96,94
C/C(=C1/C(=O)N(c2ccc([N+](=O)[O-])cc2)N=C1c1ccccc1)N(C)C,n,x,n,x,n,x,x,x,x,x
Cn1cccc1C(=O)Nc1nc(-c2ccccn2)cs1,n,n,62,n,74,76,76,93,84,78
COc1ccccc1N(CC(=O)N1CCN(Cc2ccccc2)CC1)S(=O)(=O)c1ccccc1,x,n,x,n,x,x,x,x,x,x
CSc1ccc(/C=N/NC(=O)COc2ccc(Br)cc2Cl)cc1,n,n,n,n,n,x,x,x,x,x
